Measured values: article PMC5035150 (Journal of biological inorganic chemistry : JBIC : a …, 2015)
Where two headings read alike, the source gives them in different places.

Key:
[1] = test system: KB-3-1 human cervical carcinoma cell line; experiment: Cytotoxicity, CellTiter-Glo, monolayer; assay type: cell-based
How it was run: (§1)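 Monolayers in DMEM (4.5 g/L glucose, L-glutamine, penicillin/streptomycin, 10% FBS) at 37 °C, 5% CO2. […] Cells at 1000/well grown 24 h, then given test compound (from DMF, DMSO or 3 mM saline stock) as 1:3 serial dilutions in DMEM, DMF at most 0.25% final. After 72 h, CellTiter-Glo luminescence read, in triplicate.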

[2] = test system: cisplatin-resistant KB CP.5 cells; experiment: Cytotoxicity, CellTiter-Glo, monolayer; assay type: cell-based, human
How it was run: as §1

[3] = test system: cisplatin-resistant KB CP20 cells; experiment: Cytotoxicity, CellTiter-Glo, monolayer; assay type: cell-based, human; conditions: for IC50: read-out: IC50 KB CP20, 72 h; for resistance of CP20 cells: relative to parent KB-3-1 cells, monolayer (Table 1 data)
How it was run: as §1

[4] = test system: CP20 cells relative to KB-3-1 cells; experiment: Cellular accumulation by flow cytometry; assay type: cell-based, human; conditions: 25 μM, 45 min, normalized to KB-3-1
How it was run: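 Cells trypsinised (200,000 per tube), washed twice and resuspended in IMDM with 5% FBS containing fluorescent test compound (final 25 μM), then held 45 min at 37 °C. Cells rewashed, resuspended in PBS and kept on ice. FL-1 fluorescence read by flow cytometry (488 nm laser, 10,000 events per sample), normalised to parental KB-3-1 cells.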

Distribution coefficient = conditions: [octanol]:[phosphate-buffered saline, pH 7.2], fluorescence, mean ± SD
[5] = test system: phosphorylation of histone H2A.X in KB-3-1 cells; experiment: H2AX immunohistochemical staining; assay type: cell-based, human; conditions: 24 h treatment
How it was run: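 KB-3-1 cells (5 × 10^4 per chamber) grown 24 h, then exposed to Pt complexes (5–100 μM) for 24 h. Cells PBS-washed, fixed in 4% paraformaldehyde and blocked 1 h in PBS/5% normal horse serum/0.3% Triton X-100. Stained overnight at 4 °C with Alexa Fluor 647-conjugated anti-phospho-H2A.X (Ser139) rabbit mAb, counterstained with DAPI (2 μg/mL, 1 h), then imaged for γH2A.X foci by confocal microscopy.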

[6] = pH 7.2
[7] = test system: KB-3-1 cells grown in Matrigel; experiment: Cytotoxicity in three dimensional Matrigel culture, CellTiter-Glo; assay type: cell-based, human; conditions: KB-3-1, Matrigel
How it was run: (§2)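 Wells coated with 5 mg/mL Matrigel and gelled 30 min at 37 °C. Cells (1000/well) seeded over it in 2.5 mg/mL Matrigel and grown 1 day (single cells) or 4 days (spheroids). Test compound added as 1:3 serial dilutions in DMEM. Viability by CellTiter-Glo with 60 min lysis, run in triplicate.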

[8] = test system: CP.5 cells grown in Matrigel; experiment: as above; assay type: cell-based, human; conditions: for IC50: CP.5, Matrigel
How it was run: as §2

[9] = test system: cisplatin-resistant cell lines; conditions: cited from earlier work
[10] = read-out: IC50 KB 3-1, solvent DMF, 72 h
[11] = read-out: IC50 KB CP.5, solvent DMF, 72 h
[12] = relative to parent KB-3-1 cells, monolayer (Table 1 data)
[13] = read-out: IC50 2D, KB-3-1, 2D culture (Table 2)
[14] = read-out: IC50 KB 3-1, solvent Saline, 72 h
[15] = read-out: IC50 2D, CP.5, 2D culture (Table 2)
[16] = read-out: IC50 KB CP.5, solvent Saline, 72 h
[17] = read-out: IC50 3D 1 Day, grown 1 day (single-cell suspension)
[18] = read-out: IC50 3D 4 Day, grown 4 days (spheroids)

Row | Molecule | IC50 [1, 10] [µM] | IC50 [2, 11] [µM] | IC50 ([3]; solvent DMF) [µM] | resistance of CP.5 cells [2, 12] [fold] | resistance of CP20 cells [3] [fold] | IC50 [1, 13] [µM] | IC50 [1, 14] [µM] | IC50 [2, 15] [µM] | IC50 [2, 16] [µM] | IC50 ([3]; solvent Saline) [µM] | IC50 [7, 17] [µM] | IC50 [7, 18] [µM] | IC50 [8, 17] [µM] | IC50 [8, 18] [µM] | reduction in accumulation in cisplatin-resistant cells [9] | other results
1 | CC1=CC(C)=[N+]2C1=Cc1ccc(CCC(=O)NCCNC(=O)OC(C)(C)C)n1[B-]2(F)F [BODIPY-Boc, tert-Butyl (2-(3-(5,5-Difluoro-7,9-dimethyl-5H-4λ^4,5λ^4-dipyrrolo[1,2-c:2′,1′-f][1,3,2]diazaborinin-3-yl)propanamido)ethyl)carbamate] | 86.7 ± 0.8 | 86.9 ± 4.4 | 53.6 ± 2.9 | – | – | – | – | – | – | – | – | – | – | – | – | reduction of accumulation in CP20 cells versus parent KB-3-1 cells [4]: unaffected; LogD (Distribution coefficient): 2.15 ± 0.023
2 | CC1=CC(C)=[N+]2C1=Cc1ccc(CCC(=O)NCCNC(=O)C3C[NH][Pt]([Cl])([Cl])[NH]3)n1[B-]2(F)F (stereo not drawn) [BODIPY-prop-Pt, [(2,3-Diamino-N-(2-(3-(5,5-difluoro-7,9-dimethyl-5H-4λ^4,5λ^4-dipyrrolo[1,2-c:2′,1′-f][1,3,2]diazaborinin-3-yl)propanamido)ethyl)propanamide)dichloroplatinum (II)]] | 21.5 ± 5.8 | 44.6 ± 2.7 | 192 ± 50.3 | 2 | 10 | – | – | – | – | – | – | – | – | – | – | γH2A.X foci ([5]; 50 μM): did so at 50 μM; LogD [6]: 0.66 ± 0.011
3 | N.N.[Cl][Pt][Cl] [Cisplatin, cis-[PtCl2(NH3)2]] | 1.8 ± 0.1 | 23.9 ± 5.3 | 125 ± 31.5 | 10 | 60 | 2.5 ± 0.1 | 2.5 ± 0.2 | 21 ± 2.8 | 25.1 ± 3.4 | > 100 | 4.5 ± 0.7 | 9.4 ± 0.7 | 22.9 ± 4.6 | 32.1 ± 6.9 | 50–75% | resistance of CP.5 cells ([2]; 2D (Table 2 data), relative to KB-3-1): 8.4 fold; resistance of CP.5 spheroids ([8]; 3D 4 day, relative to KB-3-1): 3.4 fold; γH2A.X foci / DNA damage response ([5]; 5 μM): strong DNA damage response
4 | NCCN.[Cl][Pt][Cl] [[PtCl2(en)]] | 1 ± 0.6 | 150 ± 11.8 | > 500 | 40 | – | 4.1 ± 0.2 | 2.7 ± 1.9 | 107 ± 10.9 | 94.9 ± 8.3 | > 100 | 21.4 ± 1 | 150 | 298 ± 21.8 | > 500 | – | γH2A.X foci / DNA damage response ([5]; 25 μM): strong DNA damage response
5 | [Pt(O,O′-cdbca)(NH3)2] [[^14C]carboplatin] | – | – | – | – | – | – | – | – | – | – | – | – | – | – | 50–75% | –
